ChEMBL document CHEMBL3525987, “Assessment of exposure of metabolites in preclinical species and humans at steady state from the single-dose radiolabeled absorption, distribution, metabolism, and excretion studies: a case study” (Drug Metab Dispos, 2012)

What was measured:
Conditions in all cases: in vivo
Canis familiaris [1] = assay: AUC(0 to t) as total radioactivity in male beagle dog plasma at 10 mg/kg, po administered as single dose by LC-MS/MS analysis; format: ADME, organism-based, Canis lupus familiaris; design: dose 10 mg/kg, dosed compound name [14C]lixivaptan, route oral
Outline: (§1)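 Four male beagles were fasted 18 h and gavaged once with 10 mg/kg (2 ml/kg) [14C]lixivaptan as a 5.0 mg/ml water/pluronic F68 suspension. Jugular K2EDTA blood was sampled from 0.25 to 168 h. Plasma total radioactivity was counted by LSC as ng-equiv/ml and lixivaptan by validated LC-MS/MS. Noncompartmental Cmax, t1/2 and trapezoidal AUC were derived.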

Rattus norvegicus [2] = assay: Total drug recovery in bile duct-cannulated female Sprague-Dawley rat at 10 mg/kg, po administered as single dose via gavage measured 0 to 48 hrs by liquid scintillation counting; format: ADME, organism-based; design: dose 10 mg/kg, dosed compound name [14C]lixivaptan, route oral
Homo sapiens [3] = assay: Drug level in human plasma at 100 mg, po administered as single dose measured after 8 hrs by liquid scintillation counting; format: ADME, organism-based; design: dosed compound name [14C]lixivaptan
Outline: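 Healthy male volunteers fasted ≥10 h, given single oral 100 mg (200 µCi) [14C]drug as two 50-mg capsules with 250 ml water. Plasma (from ~50 ml blood) at 0.5, 2, 4, 8, 12, 24, 36 h, profiled per subject. Acetonitrile extraction, C18 radio-HPLC with 0.2% formic acid acetonitrile/water gradient, on-line radioactivity detection as % plasma radioactivity; ng-equiv/ml from % × total radioactivity.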

Rattus norvegicus [4] = assay: Drug level in female Sprague-Dawley rat plasma at 10 mg/kg, po administered as single dose via gavage measured after 8 hrs by liquid scintillation counting; format: ADME, organism-based; design: dose 10 mg/kg, dosed compound name [14C]lixivaptan, route oral
Outline: (§2)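 Sprague-Dawley rats (9/gender) were fasted 18 h and gavaged once with [14C]lixivaptan at 10 mg/kg (10 ml/kg), about 29.8 µCi/mg, suspended in deionized water with pluronic F68. Plasma came by cardiac puncture under isoflurane at 1, 8 and 24 h (3/gender/time) and was extracted twice with 2 volumes of acetonitrile. C18 radio-HPLC with a flow scintillation detector gave percent of plasma radioactivity per peak.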

Rattus norvegicus [5] = assay: Cmax as total radioactivity in male Sprague-Dawley rat plasma at 10 mg/kg, po administered as single dose via gavage by LC-MS/MS analysis; format: ADME, organism-based; design: dose 10 mg/kg, dosed compound name [14C]lixivaptan, route oral
Outline: (§3)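 Jugular-cannulated Sprague-Dawley rats (5/gender) were fasted 18 h and gavaged once with 10 mg/kg [14C]lixivaptan suspended in water/pluronic F68. K2EDTA blood was taken at 0.25–168 h, with donor blood replaced from 1 h on. Total radioactivity was read by LSC (ng-equiv/ml) and parent by validated LC-MS/MS. Noncompartmental Cmax, log-linear kel and trapezoidal AUC followed.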

Canis familiaris [6] = assay: Tmax as total radioactivity in male beagle dog plasma at 10 mg/kg, po administered as single dose by LC-MS/MS analysis; format: ADME, organism-based, Canis lupus familiaris; design: dose 10 mg/kg, dosed compound name [14C]lixivaptan, route oral
Outline: (§4)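 Male beagles given 10 mg/kg [14C]drug oral suspension; jugular K2EDTA blood at 0.25-168 h. Parent by validated LC-MS/MS, total radioactivity by LSC; Tmax observed; t1/2 = 0.693/kel from terminal log-linear regression.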

Homo sapiens [7] = assay: Cmax in human at 100 mg, po
Rattus norvegicus [8] = assay: Drug level in female Sprague-Dawley rat plasma at 10 mg/kg, po administered as single dose via gavage measured after 1 hr by liquid scintillation counting; format: ADME, organism-based; design: dose 10 mg/kg, dosed compound name [14C]lixivaptan, route oral; outline: as §2
Homo sapiens [9] = assay: Tmax as total radioactivity in human plasma at 100 mg, po administered as single dose by LC-MS/MS analysis; format: ADME, organism-based; design: dosed compound name [14C]lixivaptan
Outline: (§5)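 Single oral 100 mg [14C]drug to healthy male volunteers; plasma at 0.25-144 h. Parent by validated LC-MS/MS, total radioactivity by LSC as ng-equiv/ml; Tmax from observed data; t1/2 = 0.693/kel from log-linear terminal regression.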

Canis familiaris [10] = assay: AUC (0 to 24 hrs) in beagle dog at 10 mg/kg, po administered as single dose; format: ADME, organism-based, Canis lupus familiaris, Plasma; design: time < 24 hr, dose 10 mg/kg, dosed compound name [14C]lixivaptan, route oral
Outline: (§6)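 Four male beagles fasted 18 h were gavaged once with [14C]lixivaptan at 10 mg/kg (2 ml/kg). The 5.0 mg/ml suspension was in deionized water with pluronic F68 (1.04 µCi/mg). Jugular K2EDTA plasma was taken at 2, 8 and 24 h and extracted twice with 2 volumes of acetonitrile. Profiling used C18 radio-HPLC (ammonium formate/acetonitrile gradient) with on-line flow scintillation detection. Each peak is reported as percent of plasma radioactivity.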

[11] = Drug recovery in feces of human at […], po administered as single dose measured after 168 hrs by liquid scintillation counting; format: ADME, organism-based; design: dosed compound name [14C]lixivaptan, route oral
Outline: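 Healthy male volunteers given single oral 100 mg (200 µCi) [14C]drug capsules after ≥10 h fast. Urine at 0-4, 4-8, 8-12, 12-24 h then 24-h intervals; feces as passed, to 168 h. Urine LSC; feces homogenized in water, combusted, LSC; % of dose.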

Canis familiaris [12] = assay: Half life as total radioactivity in male beagle dog plasma at 10 mg/kg, po administered as single dose by LC-MS/MS analysis; format: ADME, organism-based, Canis lupus familiaris; design: dose 10 mg/kg, dosed compound name [14C]lixivaptan, route oral; outline: as §4
Rattus norvegicus [13] = assay: Total drug recovery in bile duct-cannulated male Sprague-Dawley rat at 10 mg/kg, po administered as single dose via gavage measured from 0 to 48 hrs by liquid scintillation counting; format: ADME, organism-based; design: dose 10 mg/kg, dosed compound name [14C]lixivaptan, route oral
Outline: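 Male BDC rats (n=5) given oral [14C]drug as a suspension in deionized water with pluronic F68 (10 ml/kg). Drinking water supplemented with bile salts, NaCl and KCl. Bile collected on wet ice at 0-4, 4-8, 8-24 and 24-48 h. Duplicate aliquots counted by LSC; recovery expressed as % of dose in bile.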

Homo sapiens [14] = assay: Half life as total radioactivity in human plasma at 100 mg, po administered as single dose by LC-MS/MS analysis; format: ADME, organism-based; design: dosed compound name [14C]lixivaptan; outline: as §5
Rattus norvegicus [15] = assay: AUC(0 to t) as total radioactivity in female Sprague-Dawley rat plasma at 10 mg/kg, po administered as single dose via gavage by LC-MS/MS analysis; format: ADME, organism-based; design: dose 10 mg/kg, dosed compound name [14C]lixivaptan, route oral; outline: as §3
Canis familiaris [16] = assay: AUC(0 to infinity) as total radioactivity in male beagle dog plasma at 10 mg/kg, po administered as single dose by LC-MS/MS analysis; format: ADME, organism-based, Canis lupus familiaris; design: time infinity, dose 10 mg/kg, dosed compound name [14C]lixivaptan, route oral; outline: as §1
Rattus norvegicus [17] = assay: Drug level in male Sprague-Dawley rat plasma at 10 mg/kg, po administered as single dose via gavage measured after 1 hr by liquid scintillation counting; format: ADME, organism-based; design: dose 10 mg/kg, dosed compound name [14C]lixivaptan, route oral
Outline: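 Single oral gavage of [14C]drug (10 mg/kg, 10 ml/kg) as suspension in deionized water with pluronic F68, ~29.8 µCi/mg; SD rats fasted 18 h, fed 4 h post-dose. Blood by cardiac puncture under isoflurane, 3 rats/time/gender, into K2EDTA at 1, 8, 24 h; plasma extracted twice with 2 vol acetonitrile, radio-HPLC on C18 with flow radioactivity detection, expressed as % plasma radioactivity.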

Canis familiaris [18] = assay: Drug level in beagle dog plasma at 10 mg/kg, po administered as single dose measured after 2 hrs by liquid scintillation counting; format: ADME, organism-based, Canis lupus familiaris; design: dose 10 mg/kg, dosed compound name [14C]lixivaptan, route oral; outline: as §6
[19] = Drug recovery in feces of female Sprague-Dawley rat at 10 mg/kg, po administered as single dose via gavage measured after 168 hrs by liquid scintillation counting; format: ADME, organism-based; design: dose 10 mg/kg, dosed compound name [14C]lixivaptan, route oral
Outline: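 Intact SD rats (3/gender) dosed by gavage with [14C]drug 10 mg/kg (10 ml/kg, pluronic F68/water), housed in metabolism cages; urine and feces at 0-8, 8-24 h, then every 24 h to 7 days. Urine counted by LSC; feces homogenized 20% w/w in water, combusted, trapped CO2 counted; cage wash/debris included; % of dose.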

Rattus norvegicus [20] = assay: AUC(0 to infinity) as total radioactivity in female Sprague-Dawley rat plasma at 10 mg/kg, po administered as single dose via gavage […]; format: ADME, organism-based; design: time infinity, dose 10 mg/kg, dosed compound name [14C]lixivaptan, route oral; outline: as §3

- AUCt (Canis familiaris [1]): 82800 ng.Eq.hr/ml
- Radiolabel recovery (Rattus norvegicus [2]): 70.5%
- Compound recovery (Homo sapiens [3]): 6.7%
- Compound recovery (Rattus norvegicus [4]): 12.2%
- Cmax (Rattus norvegicus [5]): 2820 ngequiv/ml
- Tmax (Canis familiaris [6]): 1.8 h
- Cmax (Homo sapiens [7]): 454 ngequiv/ml
- Compound recovery (Rattus norvegicus [8]): 29.9%
- Tmax (Homo sapiens [9]): 1.2 h
- AUC (Canis familiaris [10]): 11200 ng.Eq.hr/ml
- Radiolabel recovery [11]: 63.7%
- t1/2 (Canis familiaris [12]): 69.7 h
- Radiolabel recovery (Rattus norvegicus [13]): 65.4%
- t1/2 (Homo sapiens [14]): 25.5 h
- AUCt (Rattus norvegicus [15]): 36700 ng.Eq.hr/ml
- AUC (Canis familiaris [16]): 94900 ng.Eq.hr/ml
- Compound recovery (Rattus norvegicus [17]): 4.1%
- Compound recovery (Canis familiaris [18]): 21.2%
- Radiolabel recovery [19]: 92%
- AUC (Rattus norvegicus [20]): 37200 ng.Eq.hr/ml
SMILES: Cc1ccc(F)cc1[14C](=O)Nc1ccc(C(=O)N2Cc3cccn3Cc3ccccc32)c(Cl)c1
